Runt-CBFb FRET: Runt domain-CBFb interaction inhibition | Q01196+Q13951 | Cerulean-Runt/Venus-CBFb FRET ratio 530/480, 1 h | inhibition, % at 20 µM | 0.46% of 220,000 active | AID 1496;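 active = inhibition over about 50% at 20 µM in the single-dose screen, limit read from the data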;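 also: 0% = DMSO wells and 100% = excess unlabeled CBFb competitor control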
Target sequence (Q01196 whole entry, looked up, the tested form may be a part): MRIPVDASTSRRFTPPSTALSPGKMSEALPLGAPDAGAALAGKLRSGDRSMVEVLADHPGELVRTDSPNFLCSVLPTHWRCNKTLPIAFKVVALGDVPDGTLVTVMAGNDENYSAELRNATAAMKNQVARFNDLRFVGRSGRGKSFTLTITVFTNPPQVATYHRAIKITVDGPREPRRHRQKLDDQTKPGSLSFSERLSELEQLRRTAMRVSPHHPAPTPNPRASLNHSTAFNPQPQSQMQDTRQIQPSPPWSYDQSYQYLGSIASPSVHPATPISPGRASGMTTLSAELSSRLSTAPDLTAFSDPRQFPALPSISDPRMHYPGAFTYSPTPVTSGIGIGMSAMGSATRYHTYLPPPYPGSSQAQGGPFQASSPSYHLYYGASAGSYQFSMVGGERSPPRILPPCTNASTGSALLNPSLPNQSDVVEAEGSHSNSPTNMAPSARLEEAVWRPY
Target sequence (Q13951 whole entry, looked up, the tested form may be a part): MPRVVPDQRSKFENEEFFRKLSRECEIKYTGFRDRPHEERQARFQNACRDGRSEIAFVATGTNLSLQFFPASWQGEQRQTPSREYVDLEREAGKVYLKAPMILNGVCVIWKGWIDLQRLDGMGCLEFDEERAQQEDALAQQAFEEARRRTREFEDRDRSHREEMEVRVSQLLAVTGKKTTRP
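Doses: 20 µM compound in 1% DMSO | Material: Cerulean-labeled Runt domain protein | Amount: Each fluorescent fusion protein 100 nM | Schedule: Two 1 h room-temperature incubations shielded from light | Measured by: FRET fluorescence | Evaluation: Loss of energy transfer signal | Controls: Unlabeled CBFb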
Runt-SMMHC FRET: blocks binding of human RUNX1 Runt domain to CBFb-SMMHC; 0.74% of 220,000 active; inhibition, % at 20 µM; Cerulean-Runt/Venus-CBFb-SMMHC FRET ratio 530/480, 1 h; Q01196+Q13951;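 active = mean inhibition across duplicate retests at 20 µM reaching about 50%, limit read from the data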;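 also: 0% = DMSO wells and 100% = wells with excess untagged CBFb-SMMHC; inhibitors lower the FRET ratio by blocking Runt binding to CBFb-SMMHC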
RanGTP-Imp inh: inhibitors of RanGTP-importin-beta interaction, primary screen, biochemical, FRET, CFP-Ran, YFP-importin-beta, homogeneous | cell-free CFP-Ran/YFP-importin-beta FRET ratio | inhibition, % (concentration not given with the values) | 1.1% of 300,000 active | AID 2216;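 active = more than half of the replicate wells show a fall in the fluorescence ratio signal beyond about 16%, limit read from the data, passing the limit was not always enough; inconclusive = exactly half of the replicate wells pass the set limit; inactive = fewer than half of replicates pass the limit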;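 also: 0% = DMSO wells and 100% = Ran loaded with GDP instead of GTP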
Hck-Nef inh: human Hck-Nef kinase inhibition; P08631; Recombinant Hck-YEEI plus Nef, Z-Lyte FRET kinase assay; inhibition, % at 20 µM; 0.68% of 220,000 active;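 active = Hck-Nef kinase inhibition above about 50%, limit read from the data; inactive = inhibition below that limit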;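 also: 0% = DMSO with Hck plus Nef and 100% = Hck alone without Nef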
* hit, by the source's call; u = inconclusive; x = no result shown; + = active, no number. A selection: hits, their analogues and other compounds. The true share with any hit is near 1.8%.

SMILES	Runt-CBFb FRET	Runt-SMMHC FRET	RanGTP-Imp inh	Hck-Nef inh
CCCN(CCC)c1nc2ccccc2nc1C(C#N)C(=O)OCCOC (stereo unspecified)	12.1	3.8	36.8*	0.0
Cn1c(=O)[nH]c(=O)c2c1nc(SCCN1CCCCC1)n2Cc1ccccc1	-0.8	-0.8	9.7	0.4
O=C(O)C1C2CCC(C2)C1C(=O)NCCc1cccc(Cl)c1 (stereo unspecified)	x	x	-4.2	x
CC(C)N1CCc2c(sc(NC(=O)C3CCCCC3)c2C(N)=O)C1	x	x	133.7*	x
O=C(Cc1ccsc1)N1CCc2c([nH]c3ccccc23)C1c1ccccn1 (stereo unspecified)	2.4	2.5	28.7*	-16.6
COc1ccccc1-n1c([S-])c(C(=O)Nc2ccccc2C(F)(F)F)[n+]2ccc(C(=O)NCCO)cc12	6.3	2.5	19.8*	23.1
CC(C)(C)CC(=O)Nc1cc2c3c(c1)CCC(=O)N3CCC2	x	x	0.3	x
Cc1cc(Cl)n2c(nc3ccccc32)c1C#N	1.1	-16.7	u	0.3
CC12CCC(=O)N1C(C(=O)Nc1ccc(F)c(Cl)c1)CS2 (stereo unspecified)	x	x	1.5	x
N#Cc1c(N)n(CCNC(=O)c2cccs2)c2nc3ccccc3nc12	104.8*	57.6*	64.1*	39.4
CNC(=O)NC(=O)COC(=O)c1ccc(-n2c(C)ccc2C)cc1	1.1	1.2	2.2	2.0
CCN1CCc2c(sc(NC(=O)C3COc4ccccc4O3)c2C(N)=O)C1 (stereo unspecified)	x	x	152.6*	x
CCn1c(=O)cc(SCC(=O)Nc2ccc(Cl)cc2)c2ccccc21	3.5	2.2	63.5*	0.7
CCCc1cc(=O)[nH]c(SCC(=O)Nc2cc(C)on2)n1	-0.5	-3.4	3.8	20.2
Cc1ccc(-c2nc(CS(=O)(=O)CC(=O)N3CCN(C)CC3)c(C)o2)cc1	x	x	158.0*	x
O=S(=O)(Nc1ccc(-c2nc3cccnc3s2)cc1)c1cc(F)ccc1F	44.1	85.2*	9.7	115.3*
Cc1cccn2c(=O)c(/C=C(\C#N)C(N)=O)c(N3CCN(Cc4ccc5c(c4)OCO5)CC3)nc12	121.9*	x	7.8	1.3
Cc1ccc2cc(C#N)c(N3CCCN(C(=O)C4CCCO4)CC3)nc2c1C (stereo unspecified)	6.3	64.3*	50.1*	0.0
Cc1c(Cc2ccccc2)c(=O)oc2cc(OC(=O)c3ccccc3)ccc12	8.2	11.9	-0.5	33.3
Cc1ccc(N2C=Nc3ccc(C)c4nc(C)cc2c34)cc1	52.4*	60.5*	99.0*	2.5
O=C(Nc1ccccc1N1CCN(c2ccccc2)CC1)c1ccccc1	1.5	3.8	3.3	2.3
CN(c1ccccc1)S(=O)(=O)c1cccc(NC(=O)COC(=O)C2CCCCC2)c1	-0.2	-0.5	-1.1	12.2
CCC(=O)Nc1sc2c(c1C(N)=O)CCC2	-0.9	2.1	1.0	5.3
N#Cc1c(NCCCO)nc(-c2ccco2)c2c1CCCC2	-0.1	-10.7	7.7	140.5*
Oc1ccc(Br)cc1/C=N/n1c(-c2ccccc2)n[nH]c1=S	x	x	17.8*	x
SMILES	Runt-CBFb FRET	Runt-SMMHC FRET	RanGTP-Imp inh	Hck-Nef inh
N=c1c(S(=O)(=O)c2ccccc2)cc2c(=O)n3ccccc3nc2n1CCCN1CCOCC1	x	x	155.3*	x
Cc1ccc(C(=O)N/C(=C\c2cccs2)C(=O)NCCCN2CCOCC2)cc1	x	x	-4.7	x
Cc1cccn2c(=O)c3cc(C(=O)NCCc4ccccc4)c(=N)n(Cc4ccco4)c3nc12	x	x	73.5*	x
Cc1ccc(C)c(-n2c(=O)c(C#N)cc3c(=O)n4ccccc4nc32)c1	3.0	89.6*	107.6*	+
Cc1ccccc1N1CCN(C2CCCN(C(=O)CCC(F)(F)F)C2)CC1 (stereo unspecified)	x	x	-2.2	x
COc1ccc(/C=N/Nc2cc(N3CCCC3)nc(N3CCCC3)n2)cc1	1.4	-3.2	60.2*	16.1
Cc1noc(C)c1C(=O)Nc1sc2c(c1C(N)=O)CCCCC2	24.7	26.1	3.6	9.8
Cc1onc(-c2c(Cl)cccc2Cl)c1C(O)c1ccccc1 (stereo unspecified)	x	x	1.0	x
O=C1OC(c2ccc(Br)cc2)=N/C1=C\c1ccco1	1.7	-1.2	4.3	7.4
COc1ccccc1C1CN(c2ccccc2)N=C1c1cccs1 (stereo unspecified)	45.7	59.4*	2.8	44.2
COC(=O)c1ccc(Oc2c(Cl)cccc2[N+](=O)[O-])cc1	-1.1	0.4	-3.0	1.1
Cc1cccn2c(=O)c(C=C(C#N)C#N)c(N3CCN(c4ccccc4)CC3)nc12	x	x	25.0*	x
O=C(Cn1cnc2ccccc2c1=O)Nc1nc2ccccc2s1	0.9	1.8	-2.4	22.8
CCOC(=O)c1cc(-c2csc(Nc3ccccc3Cl)n2)on1	-2.6	0.6	-1.7	5.7
O=C(CNC(=O)c1ccc(S(=O)(=O)N2CCCC2)cc1)N/N=C/c1ccc(Cl)cc1Cl	-1.3	2.2	6.6	-6.1
N#CCCN(C(=O)COC(=O)C1CCN(S(=O)(=O)c2ccc3c(c2)OCCO3)CC1)c1ccccc1	x	x	0.2	x
CC(=O)Nc1ccc(S(=O)(=O)C(C#N)c2nc3ccccc3nc2NCCO)cc1 (stereo unspecified)	10.1	5.7	3.5	148.4*
Cc1cc2c(c(=O)n1CCN(C)C)C(c1ccncc1)C(C#N)=C(N)O2 (stereo unspecified)	-0.1	-1.9	-2.2	15.3
O=S(=O)(NC1CCCCC1N1CCC(O)CC1)c1ccccc1 (stereo unspecified)	x	x	55.6*	x
O=C(Cc1cn2ccsc2n1)Nc1nc2c(s1)CN(Cc1ccccc1)CC2	47.3	77.1*	11.1	7.5
COc1ccc(CN2CCN(C(=O)Cn3ncn4cccc4c3=O)CC2)c(OC)c1OC	x	x	5.5	x
CCCOc1ccc(-c2nn(-c3ccccc3)cc2/C=C2\SC(N)=NC2=O)cc1	-0.8	21.1	18.7*	7.1
COc1ccc(NS(=O)(=O)c2cccc(C(=O)NNC(=O)CN3C(=O)NC(C)(C)C3=O)c2)cc1	x	x	-2.7	x
CCOCCCNC(=S)NCCCNc1nc2ccc(C)cc2cc1C#N	92.9*	88.8*	x	39.9
Cc1ccc(C(C)C)c(OCC(=O)NNC(=O)CC2OC(=O)c3ccccc32)c1 (stereo unspecified)	x	x	-4.0	x
SMILES	Runt-CBFb FRET	Runt-SMMHC FRET	RanGTP-Imp inh	Hck-Nef inh
O=C(Nc1ccc2nc(-c3ccco3)c(-c3ccco3)nc2c1)NC1CC1	-17.1	-66.8	61.7*	45.8
c1ccc(N2CCN(c3nc4cc5c(cc4s3)OCCO5)CC2)cc1	0.9	2.9	8.9	0.0
O=C(CN1C(=O)c2cccc3cccc1c23)NC1CCCCC1	x	x	1.3	x
C/C(O)=c1/ccc2cccc3nc(C)nc1c23	-13.4	x	53.7*	-1.4
CC(Oc1ccc(Cl)cc1)C(=O)NNC(=S)NC(=O)c1ccco1 (stereo unspecified)	4.3	3.0	-1.0	7.9
Cc1cccn2c(=O)c3cc(C(=O)NCC4CCCO4)c(=N)n(CCc4ccccc4)c3nc12 (stereo unspecified)	x	x	176.1*	x
Nn1c(SCC(=O)Nc2nccs2)nnc1C1CC1	x	x	1.4	x
CCC(CC)C(=O)Nc1cccc(C(=O)Nc2ccc(S(=O)(=O)Nc3ccc(C)cc3)cc2)c1	1.6	3.5	u	1.4

Screening results as filed in PubChem.
